From ChEMBL document CHEMBL5523690, “Synergistic effect of tryptamine-urea derivatives to overcome the chromosomally-mediated colistin resistance in Klebsiella pneumoniae” (Bioorg Med Chem, 2024)

Columns and labels:
Format in all cases: functional
Klebsiella pneumoniae [1] = assay: Colistin adjuvant activity against colistin-resistant Klebsiella pneumoniae BA03057 assessed as antibacterial effect by measuring colistin MIC incubated for 24 hrs under aerobic condition by two fold serial dilution method
Escherichia coli [2] = assay: Colistin adjuvant activity against colistin-resistant Escherichia coli A50 assessed as antibacterial effect by measuring colistin MIC incubated for 24 hrs under aerobic condition by two fold serial dilution method
Pseudomonas aeruginosa [3] = assay: Antibacterial activity against Pseudomonas aeruginosa ATCC27853 assessed as inhibition of visible bacterial growth measured after 20 hrs under aerobic condition by two fold serial dilution assay
In short: (§1)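 Broth microdilution following EUCAST. Compound was tested at final well concentrations of 0.25–128 µg/mL against 5.10^5 CFU/mL inoculum, incubated 20 h at 37 °C aerobically. MIC was taken as the lowest concentration with no visible growth. There were three independent experiments per strain.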

Klebsiella pneumoniae [4] = assay: Antibacterial activity against Klebsiella pneumoniae ATCC700603 assessed as inhibition of visible bacterial growth measured after 20 hrs under aerobic condition by two fold serial dilution assay; in short: as §1
Escherichia coli [5] = assay: Antibacterial activity against Escherichia coli ATCC25922 assessed as inhibition of visible bacterial growth measured after 20 hrs under aerobic condition by two fold serial dilution assay; in short: as §1
Escherichia coli [6] = assay: Antibacterial activity against colistin resistant Escherichia coli A50 harboring mcr-1 gene assessed as inhibition of visible bacterial growth measured after 20 hrs under aerobic condition by two fold serial dilution assay
Escherichia coli [7] = assay: Colistin adjuvant activity against colistin-resistant Escherichia coli A50 assessed as colistin MIC by measuring potentiation fold incubated for 24 hrs under aerobic condition by two fold serial dilution method relative to colistin alone
Pseudomonas aeruginosa [8] = assay: Antibacterial activity against chromosomally-mediated colistin resistant Pseudomonas aeruginosa 10039 assessed as inhibition of visible bacterial growth measured after 20 hrs under aerobic condition by two fold serial dilution assay
Klebsiella pneumoniae [9] = assay: Colistin adjuvant activity against colistin-resistant Klebsiella pneumoniae BA03057 assessed as colistin MIC by measuring potentiation fold incubated for 24 hrs under aerobic condition by two fold serial dilution method relative to colistin alone
Pseudomonas aeruginosa [10] = assay: Antibacterial activity against chromosomally-mediated colistin resistant Pseudomonas aeruginosa 1002 assessed as inhibition of visible bacterial growth measured after 20 hrs under aerobic condition by two fold serial dilution assay
Klebsiella pneumoniae [11] = assay: Antibacterial activity against chromosomally-mediated resistant Klebsiella pneumoniae BA03057 assessed as inhibition of visible bacterial growth measured after 20 hrs under aerobic condition by two fold serial dilution assay
Escherichia coli [12] = assay: Antibacterial activity against colistin resistant Escherichia coli NTCC 13846 harboring mcr-1 gene assessed as inhibition of visible bacterial growth measured after 20 hrs under aerobic condition by two fold serial dilution assay
Pseudomonas aeruginosa [13] = assay: Antibacterial activity against chromosomally-mediated colistin resistant Pseudomonas aeruginosa 15080 assessed as inhibition of visible bacterial growth measured after 20 hrs under aerobic condition by two fold serial dilution assay
Klebsiella pneumoniae [14] = assay: Synergistic antibacterial activity against Klebsiella pneumoniae BA03057 assessed as fractional inhibitory concentration index incubated for 24 hrs under aerobic condition in presence of colistin by checkerboard assay
In short: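 Checkerboard against KP BA03057 at 5.10^5 CFU/mL. Colistin was two-fold diluted 0–64 µg/mL across compound two-fold diluted 0–100 µM. Plates were incubated 24 h at 37 °C aerobically and absorbance read at 600 nm. FICI = MIC(compound, combined)/MIC(compound alone) + MIC(colistin, combined)/MIC(colistin alone), with synergy at FICI < 0.5. Plates were run in duplicate.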

| Molecule | MIC (Klebsiella pneumoniae [1]) | MIC (Escherichia coli [2]) | MIC (Pseudomonas aeruginosa [3]) | MIC (Klebsiella pneumoniae [4]) | MIC (Escherichia coli [5]) | MIC (Escherichia coli [6]) | fold change (FC) (Escherichia coli [7]) | MIC (Pseudomonas aeruginosa [8]) | fold change (FC) (Klebsiella pneumoniae [9]) | MIC (Pseudomonas aeruginosa [10]) | MIC (Klebsiella pneumoniae [11]) | MIC (Escherichia coli [12]) | MIC (Pseudomonas aeruginosa [13]) | fractional inhibitory concentration index (FICI) (Klebsiella pneumoniae [14]) |
| --- | --- | --- | --- | --- | --- | --- | --- | --- | --- | --- | --- | --- | --- | --- |
| COc1ccc(NC(=O)NCCc2c[nH]c3ccccc23)cc1 | 16 µg/mL | 4 µg/mL | > 128 µg/mL | > 128 µg/mL | > 128 µg/mL | > 128 µg/mL | 0.5 | > 128 µg/mL | 0.25 | > 128 µg/mL | > 128 µg/mL | > 128 µg/mL | > 128 µg/mL | – |
| O=C(NCCc1c[nH]c2ccccc12)Nc1ccccc1 | 8 µg/mL | 8 µg/mL | > 128 µg/mL | > 128 µg/mL | > 128 µg/mL | > 128 µg/mL | 1 | > 128 µg/mL | 0.125 | > 128 µg/mL | > 128 µg/mL | > 128 µg/mL | > 128 µg/mL | – |
| O=C(NCCc1c[nH]c2ccccc12)NCc1ccccc1 | 8 µg/mL | 4 µg/mL | > 128 µg/mL | > 128 µg/mL | > 128 µg/mL | > 128 µg/mL | 0.5 | > 128 µg/mL | 0.125 | > 128 µg/mL | > 128 µg/mL | > 128 µg/mL | > 128 µg/mL | – |
| O=C(NCCc1c[nH]c2ccccc12)Nc1cccc(Br)c1 | 8 µg/mL | 8 µg/mL | > 128 µg/mL | > 128 µg/mL | > 128 µg/mL | > 128 µg/mL | 1 | > 128 µg/mL | 0.125 | > 128 µg/mL | > 128 µg/mL | > 128 µg/mL | > 128 µg/mL | – |
| O=C(NCCc1c[nH]c2ccccc12)Nc1ccccc1Br | 2 µg/mL | 4 µg/mL | > 128 µg/mL | > 128 µg/mL | > 128 µg/mL | > 128 µg/mL | 0.5 | > 128 µg/mL | 0.031 | > 128 µg/mL | > 128 µg/mL | > 128 µg/mL | > 128 µg/mL | 0.31 |
| O=C(NCCc1c[nH]c2ccccc12)Nc1cc(Cl)cc(Cl)c1 | 2 µg/mL | 2 µg/mL | > 128 µg/mL | > 128 µg/mL | > 128 µg/mL | > 128 µg/mL | 0.25 | > 128 µg/mL | 0.031 | > 128 µg/mL | > 128 µg/mL | > 128 µg/mL | > 128 µg/mL | – |
| O=C(NCCc1c[nH]c2ccccc12)Nc1cccc(Cl)c1 | 2 µg/mL | 8 µg/mL | > 128 µg/mL | > 128 µg/mL | > 128 µg/mL | > 128 µg/mL | 1 | > 128 µg/mL | 0.031 | > 128 µg/mL | > 128 µg/mL | > 128 µg/mL | > 128 µg/mL | 0.062 |
| O=C(NCCc1c[nH]c2ccccc12)Nc1ccc(Cl)cc1 | 4 µg/mL | 4 µg/mL | > 128 µg/mL | > 128 µg/mL | > 128 µg/mL | > 128 µg/mL | 0.5 | > 128 µg/mL | 0.062 | > 128 µg/mL | > 128 µg/mL | > 128 µg/mL | > 128 µg/mL | 0.276 |
| CCCCCCNC(=O)NCCc1c[nH]c2ccccc12 | 2 µg/mL | 4 µg/mL | > 128 µg/mL | > 128 µg/mL | > 128 µg/mL | > 128 µg/mL | 0.5 | > 128 µg/mL | 0.031 | > 128 µg/mL | > 128 µg/mL | > 128 µg/mL | > 128 µg/mL | 0.143 |
| CC(C)(C)NC(=O)NCCc1c[nH]c2ccccc12 | 8 µg/mL | 8 µg/mL | > 128 µg/mL | > 128 µg/mL | > 128 µg/mL | > 128 µg/mL | 1 | > 128 µg/mL | 0.125 | > 128 µg/mL | > 128 µg/mL | > 128 µg/mL | > 128 µg/mL | – |
| Cc1ccc(NC(=O)NCCc2c[nH]c3ccccc23)cc1 | 8 µg/mL | 4 µg/mL | > 128 µg/mL | > 128 µg/mL | > 128 µg/mL | > 128 µg/mL | 0.5 | > 128 µg/mL | 0.125 | > 128 µg/mL | > 128 µg/mL | > 128 µg/mL | > 128 µg/mL | – |
| O=C(NCCc1c[nH]c2ccccc12)Nc1ccccc1F | 8 µg/mL | 8 µg/mL | > 128 µg/mL | > 128 µg/mL | > 128 µg/mL | > 128 µg/mL | 1 | > 128 µg/mL | 0.125 | > 128 µg/mL | > 128 µg/mL | > 128 µg/mL | > 128 µg/mL | – |
| COLISTIN | – | – | 2 µg/mL | 0.5 µg/mL | 0.25 µg/mL | 8 µg/mL | – | 4 µg/mL | – | 2 µg/mL | 64 µg/mL | 2 µg/mL | 2 µg/mL | – |
| O=C(NCCc1c[nH]c2ccccc12)Nc1ccc(Br)cc1 | 8 µg/mL | 2 µg/mL | > 128 µg/mL | > 128 µg/mL | > 128 µg/mL | > 128 µg/mL | 0.25 | > 128 µg/mL | 0.125 | > 128 µg/mL | > 128 µg/mL | > 128 µg/mL | > 128 µg/mL | – |
| O=C(NCCc1c[nH]c2ccccc12)Nc1ccc(F)cc1 | 8 µg/mL | 4 µg/mL | > 128 µg/mL | > 128 µg/mL | > 128 µg/mL | > 128 µg/mL | 0.5 | > 128 µg/mL | 0.125 | > 128 µg/mL | > 128 µg/mL | > 128 µg/mL | > 128 µg/mL | – |
| O=C(NCCc1c[nH]c2ccccc12)Nc1ccccc1Cl | 8 µg/mL | 8 µg/mL | > 128 µg/mL | > 128 µg/mL | > 128 µg/mL | > 128 µg/mL | 1 | > 128 µg/mL | 0.125 | > 128 µg/mL | > 128 µg/mL | > 128 µg/mL | > 128 µg/mL | – |
| CC(C)c1ccc(NC(=O)NCCc2c[nH]c3ccccc23)cc1 | 16 µg/mL | 4 µg/mL | > 128 µg/mL | > 128 µg/mL | > 128 µg/mL | > 128 µg/mL | 0.5 | > 128 µg/mL | 0.25 | > 128 µg/mL | > 128 µg/mL | > 128 µg/mL | > 128 µg/mL | – |
| CCCNC(=O)NCCc1c[nH]c2ccccc12 | 8 µg/mL | 4 µg/mL | > 128 µg/mL | > 128 µg/mL | > 128 µg/mL | > 128 µg/mL | 0.5 | > 128 µg/mL | 0.125 | > 128 µg/mL | > 128 µg/mL | > 128 µg/mL | > 128 µg/mL | – |
| O=C(NCCc1c[nH]c2ccccc12)Nc1ccc(C(F)(F)F)cc1 | 2 µg/mL | 8 µg/mL | > 128 µg/mL | > 128 µg/mL | > 128 µg/mL | > 128 µg/mL | 1 | > 128 µg/mL | 0.031 | > 128 µg/mL | > 128 µg/mL | > 128 µg/mL | > 128 µg/mL | 0.167 |
